Screening results deposited in PubChem BioAssay by SRMLSC.
The entries come from a sample that favours hits as a whole.
HCT116 PTEN-null: growth suppression of PTEN-null HCT116, primary screen, cell-based, CellTiter-Glo. HCT116 PTEN-null viability, 60 h; active compounds read low. viability, % at 10 µM. hit rate 1.2% among 140,000;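 active = viability at or below a set limit, 4 SD under the median of all tested compounds, cut at about 3.7% in these data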;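 note: PTEN knockout HCT116 line with beta catenin targeted HCT116 as companion control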
HCT116 bCat-KO: primary screen for growth suppressors in beta-catenin knockout HCT116 cells (colon tumor, human). hit rate 1.5% among 140,000. viability, % at 10 µM. AID 818, 2007. HCT116 beta-catenin knockout viability, CellTiter-Glo, 60 h; active compounds read low;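 active = viability at or under a set limit, the compound median less 4 SD, cut at about 6% in these data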;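 note: 0% = Hyamine 1622 control at 20 µM and 100% = untreated cell control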
Fibroblast inh: antiproliferative effect on LL 47 fibroblasts – human, LL 47 cells, CellTiter-Glo luminescence, primary screen; hit rate 1.1% among 85,000; viability, % at 10 µM; LL 47 human lung fibroblast viability, ATP luminescence; active compounds read low; AID 719, 2007;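 active = viability at or below 50% in the single dose screen; inactive = viability above 50%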;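 note: compound exposure lasted 72 h before the ATP readout; 100% = median luminescence of untreated cell-only wells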
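Times – overnight cell rest, 72 h compound treatment at 37 °C · Test system – human lung fibroblast line LL 47, low passage · Amount – 1,150 cells in each well · Controls – cell-only wells, no compound · Doses – 0.1% DMSO in all compound wells · Measured by – CellTiter-Glo luminescence · Buffer or medium – IMEM plus 15% FBS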
HUVEC inhibit: inhibitors of HUVEC proliferation, primary screen, cell-based, 384-well. CellTiter-Glo luminescence, 72 h; active compounds read low. hit rate 1.1% among 86,000. viability, % at 10 µM (by protocol);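 active = viability at or below 30%; inactive = viability above 30%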;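 note: 100% = median luminescence of DMSO-only cell control wells on each plate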
H69AR growth 86K: proliferation blockers of H69AR lung cancer cells, primary screen, cell-based, human, 86K library; H69AR lung tumor viability, ATP luminescence, 72 h; active compounds read low; viability, % at 10 µM; hit rate 6% among 85,000;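 active = viability at or below 40%; inactive = viability above 40%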;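 note: multidrug resistant small cell line overexpressing MRP-1 efflux transporter; 100% = mean luminescence of untreated control wells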
An asterisk follows results filed as active.

Screening CN(CC(O)COc1c(F)cc(Br)cc1F)C1CCCCC1 (stereo not drawn) returned HCT116 PTEN-null 89 and HCT116 bCat-KO 94.
`COc1ccc(Br)cc1/C=C/C(=O)c1ccc(NC(C)=O)cc1` gave HCT116 PTEN-null 1.3* and HCT116 bCat-KO 4.9*.
`COc1cc(/C=C(\C#N)c2ccccn2)ccc1OCC(=O)Nc1c(Cl)cccc1Cl` gave HCT116 PTEN-null 87 and HCT116 bCat-KO 81.
For CCOC(=O)c1cc2sc(C)cc2n1CC(=O)N(CC)CC the results were HCT116 PTEN-null 80, HCT116 bCat-KO 85, Fibroblast inh 106, HUVEC inhibit 104 and H69AR growth 86K 86.
For Cc1ccc(S(=O)(=O)N2CCCN(S(=O)(=O)c3ccc4c(c3)OCCO4)CC2)cc1 the results were HCT116 PTEN-null 92, HCT116 bCat-KO 107, Fibroblast inh 93, HUVEC inhibit 95 and H69AR growth 86K 32*.
`CN(c1ccccc1)c1ccc(/C=N/NC(=O)CC#N)cc1` gave HCT116 PTEN-null 88 and HCT116 bCat-KO 100.
Screening CC(C)(C)c1cnnn1-c1ccc(C(=O)CCl)cc1 returned HCT116 PTEN-null 93, HCT116 bCat-KO 102, Fibroblast inh 16*, HUVEC inhibit 40 and H69AR growth 86K 1.6*.
Screening Oc1ccccc1CNc1ccc(Br)cn1 returned HCT116 PTEN-null 36, HCT116 bCat-KO 20, Fibroblast inh 6.4*, HUVEC inhibit 9.3* and H69AR growth 86K 82.
`Cc1cc(C)n(-c2nnc(C)n2/N=C/c2ccccc2F)n1` gave HCT116 PTEN-null 110, HCT116 bCat-KO 102, Fibroblast inh 102, HUVEC inhibit 95 and H69AR growth 86K 98.
COc1ccccc1S(=O)(=O)Cc1ccc(C(=O)N2CCN(c3cccc(Cl)c3)CC2)o1 was read as HCT116 PTEN-null 21, HCT116 bCat-KO 26, Fibroblast inh 64, HUVEC inhibit 59 and H69AR growth 86K 9.4*.
Screening O=C(CS(=O)c1ccc(C(F)(F)F)cc1[N+](=O)[O-])Oc1ccc(Cl)cc1 (stereo not drawn) returned HCT116 PTEN-null 86, HCT116 bCat-KO 80, Fibroblast inh 88, HUVEC inhibit 58 and H69AR growth 86K 21*.
For COc1ccc(-n2ncc3c(NCC4CCCO4)ncnc32)cc1 (stereo not drawn) the results were HCT116 PTEN-null 103, HCT116 bCat-KO 101, Fibroblast inh 112, HUVEC inhibit 85 and H69AR growth 86K 87.
`Cc1noc(C)c1CSc1nnc2n(-c3ccccc3)c(=O)c3ccccc3n12` gave Fibroblast inh 87, HUVEC inhibit 104 and H69AR growth 86K 81.
Screening O=C(O)c1cc2c([nH]c1=O)CCCC2 returned HCT116 PTEN-null 92, HCT116 bCat-KO 86, Fibroblast inh 106, HUVEC inhibit 101 and H69AR growth 86K 112.
For Brc1cccc(OCCCCN2CCCCC2)c1 the results were HCT116 PTEN-null 91 and HCT116 bCat-KO 72.
`COc1ccc(Cc2nnc3n2N=C(c2cc4ccccc4o2)CS3)cc1OC` gave Fibroblast inh 94, HUVEC inhibit 82 and H69AR growth 86K 35*.
Screening COCCNC(=O)c1cc2c(-c3ccc(Cl)cc3)nn(C)c2s1 returned HCT116 PTEN-null 62, HCT116 bCat-KO 61, Fibroblast inh 74, HUVEC inhibit 68 and H69AR growth 86K 67.
`COc1ccc(C(NC=O)c2cc(OC)c(OC)cc2Br)cc1OC` (stereo not drawn) gave HCT116 PTEN-null 91 and HCT116 bCat-KO 96.
`CCCCN(CC)c1nc(N)c(C#N)c(CC#N)c1C#N` gave HCT116 PTEN-null 83, HCT116 bCat-KO 86, Fibroblast inh 96, HUVEC inhibit 78 and H69AR growth 86K 89.
Screening Cc1ccc(NC(=S)NN(C)c2cc(C)nc(C)n2)cc1 returned HCT116 PTEN-null 91 and HCT116 bCat-KO 91.
`CCc1nnc(NC(=O)c2ccc(S(=O)(=O)N3CCCc4ccccc43)cc2)o1` gave HCT116 PTEN-null 14, HCT116 bCat-KO 18, Fibroblast inh 67, HUVEC inhibit 58 and H69AR growth 86K 20*.
O=C(Nc1ccc(C(O)(C(F)(F)F)C(F)(F)F)cc1)c1ccc(Cl)c([N+](=O)[O-])c1 was read as HCT116 PTEN-null 1.8* and HCT116 bCat-KO 1.6*.
Screening CCN(c1ccc(OCC(=O)OCC(=O)Nc2ccc(F)c(F)c2F)cc1)S(=O)(=O)c1ccccc1 returned HCT116 PTEN-null 97 and HCT116 bCat-KO 93.
Screening O=C(COc1nnnc2ccccc12)N1CCCc2ccccc21 returned HCT116 PTEN-null 92, HCT116 bCat-KO 87, Fibroblast inh 103, HUVEC inhibit 91 and H69AR growth 86K 86.
CCNc1nc(Oc2ccccc2)nc(OC(C)C(=O)OCC)n1 (stereo not drawn) was read as HCT116 PTEN-null 98, HCT116 bCat-KO 103, Fibroblast inh 92, HUVEC inhibit 95 and H69AR growth 86K 72.
`O=C(Nc1ccc2c(c1)nc1n2CCN(Cc2ccccc2)C1)NC1CCCCC1` gave HCT116 PTEN-null 105, HCT116 bCat-KO 107, Fibroblast inh 106, HUVEC inhibit 80 and H69AR growth 86K 20*.
For CCOc1cc(C(=O)Nc2ccccc2F)cc(Br)c1OCC the results were HCT116 PTEN-null 82 and HCT116 bCat-KO 93.
Screening CC1(C)Cc2c(c(N3CCOCC3)nc3snc(NC(=O)c4ccccc4)c23)CO1 returned HCT116 PTEN-null 102, HCT116 bCat-KO 99, Fibroblast inh 94, HUVEC inhibit 110 and H69AR growth 86K 37*.
Screening CCC/C(O)=C1\C(=O)CC(C)(C)CC1=Nc1ccc(OC)cc1OC returned HCT116 PTEN-null 22, HCT116 bCat-KO 19, Fibroblast inh 57, HUVEC inhibit 60 and H69AR growth 86K 21*.
Screening CCc1c(C(=O)Nc2cc(C)ccc2OC)[nH]c(C)c1C(C)=O returned HCT116 PTEN-null 82, HCT116 bCat-KO 78, Fibroblast inh 92, HUVEC inhibit 66 and H69AR growth 86K 74.
Screening CCN(CC)S(=O)(=O)c1ccc2c(c1)nc(CCC(=O)Nc1cccc(C(F)(F)F)c1)n2CC returned HCT116 PTEN-null 70, HCT116 bCat-KO 72, Fibroblast inh 91, HUVEC inhibit 70 and H69AR growth 86K 14*.
Cc1cccc2nc(-c3ccccc3)nc(N[C@@H](CO)c3ccccc3)c12 was read as HCT116 PTEN-null 42 and HCT116 bCat-KO 53.
Screening Cc1cc(C)cc(OCC(=O)OC/C(O)=C(\C#N)c2nc3ccccc3[nH]2)c1 returned HCT116 PTEN-null 6 and HCT116 bCat-KO 3.9*.
`O=C(Oc1ccccc1/C=C\C(=O)c1cc2ccccc2o1)c1ccccc1` gave HCT116 PTEN-null 2.4* and HCT116 bCat-KO 2.3*.
Screening CCCOC(=O)c1ccc(NC(=O)C(CC)CC)cc1 returned HCT116 PTEN-null 93 and HCT116 bCat-KO 97.
For CC(C)COc1cccc(C(=O)Nc2ccc(S(=O)(=O)N3CCOCC3)cc2)c1 the results were HCT116 PTEN-null 91, HCT116 bCat-KO 89, Fibroblast inh 88, HUVEC inhibit 41 and H69AR growth 86K 22*.
